Results taken from ChEMBL document CHEMBL1140966, “Syntheses and evaluation of 3-(3-bromo phenyl)-5-phenyl-1-(thiazolo [4,5-b] quinoxaline-2-yl)-2-pyrazoline derivatives” (Eur J Med Chem, 2008).

Legend:
Entamoeba histolytica = test: Antiamoebic activity against Entamoeba histolytica HMI:IMSS after 72 hrs by microdilution method; format: functional, organism-based
In short: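 E. histolytica HMI:IMSS trophozoites grown in TYIS-33 medium. Compounds dissolved in DMSO, made up to 1 mg/ml with medium, then twofold serial dilutions in 96-well plates. 1.7 × 10⁴ viable organisms/well; plates gassed with nitrogen for 10 min, 37 °C for 72 h. Cells methanol-fixed and eosin-stained, dye released with 0.1 N NaOH, OD read at 490 nm. IC50 taken from linear regression of % inhibition vs log dose.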

[1] = Cytotoxicity against human kidney epithelial cells after 44 hrs by MTT assay; format: cell-based; conditions: Epithelial cell
In short: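 Transformed human kidney epithelial (Graham) cells kept at 37 °C in 5% CO2. Trypsinized cells adjusted to 0.5 million cells/mL and plated with compound. After 44 h, 2 mM MTT added for a further 4 h, then DMSO added to dissolve formazan. Absorbance read at 540 nm with 690 nm reference; % viability calculated against controls.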

[2] = Safety index, ratio of IC50 for human kidney epithelial cells to IC50 for Entamoeba histolytica HMI:IMSS; format: toxicity, cell-based, Epithelial cell; conditions: read-out: Ratio IC50
In short: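 Ratio computed as toxicity IC50 in human kidney epithelial cells (concentration killing 50% of cells, MTT) over protozoal IC50 against E. histolytica (concentration killing 50% of amoebae).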

SMILES	IC50 (Entamoeba histolytica) [nM]	IC50 [1] [nM]	selectivity ratio [2]
CCc1ccccc1C1CC(c2cccc(Br)c2)=NN1c1nc2nc3ccccc3nc2s1 (centres undefined)	2490	> 60000	> 24.1
CC(C)c1ccccc1C1CC(c2cccc(Br)c2)=NN1c1nc2nc3ccccc3nc2s1 (centres undefined)	1870	> 60000	> 32.1
Clc1cccc(C2CC(c3cccc(Br)c3)=NN2c2nc3nc4ccccc4nc3s2)c1Cl (centres undefined)	700	> 60000	> 85.7
Brc1cccc(C2=NN(c3nc4nc5ccccc5nc4s3)C(c3ccccc3)C2)c1 (centres undefined)	140	> 60000	> 428
Brc1cccc(C2=NN(c3nc4nc5ccccc5nc4s3)C(c3c[nH]c4ccccc34)C2)c1 (centres undefined)	80	> 60000	> 750
Cc1ccc(C2CC(c3cccc(Br)c3)=NN2C(N)=S)cc1 (centres undefined)	4380		
Cc1cc(C)c(C2CC(c3cccc(Br)c3)=NN2C(N)=S)c(C)c1 (centres undefined)	1710		
Cc1ccc(C2CC(c3cccc(Br)c3)=NN2c2nc3nc4ccccc4nc3s2)cc1 (centres undefined)	100	> 60000	> 600
Cc1cc(C)c(C2CC(c3cccc(Br)c3)=NN2c2nc3nc4ccccc4nc3s2)c(C)c1 (centres undefined)	1290	> 60000	> 46.5
Clc1ccccc1C1CC(c2cccc(Br)c2)=NN1c1nc2nc3ccccc3nc2s1 (centres undefined)	680	> 60000	> 88.2
NC(=S)N1N=C(c2cccc(Br)c2)CC1c1c[nH]c2ccccc12 (centres undefined)	2280		
CC(C)c1ccccc1C1CC(c2cccc(Br)c2)=NN1C(N)=S (centres undefined)	2340		
Cc1ncc([N+](=O)[O-])n1CCO [METRONIDAZOLE]		> 100000	> 55.5

Now from value to molecule, other results behind:

IC50 (Entamoeba histolytica) [nM]	SMILES	IC50 [1] [nM]	selectivity ratio [2]
2610	CCc1ccccc1C1CC(c2cccc(Br)c2)=NN1C(N)=S (centres undefined)		
560	NC(=S)N1N=C(c2cccc(Br)c2)CC1c1cccc(Cl)c1Cl (centres undefined)		
1800	Cc1cc(C)c(/C=C/C(=O)c2cccc(Br)c2)c(C)c1		
2490	Cc1ccc(/C=C/C(=O)c2cccc(Br)c2)cc1		
2230	O=C(/C=C/c1ccccc1Cl)c1cccc(Br)c1		
1920	CC(C)c1ccccc1/C=C/C(=O)c1cccc(Br)c1		
1110	O=C(/C=C/c1ccc(Cl)cc1Cl)c1cccc(Br)c1		
190	NC(=S)N1N=C(c2cccc(Br)c2)CC1c1ccccc1 (centres undefined)		
1900	NC(=S)N1N=C(c2cccc(Br)c2)CC1c1ccccc1Cl (centres undefined)		
